Experimental findings from ChEMBL document CHEMBL4033676, “Design, synthesis and biological evaluation of 3,4-dihydro-2(1H)-quinoline-O-alkylamine derivatives as new multipotent cholinesterase/monoamine oxidase inhibitors for the treatment of Alzheimer's disease” (Bioorg Med Chem, 2017) are described below.

The species entered for one test is Rattus norvegicus. As to the kind of experiment: Selectivity index, ratio of IC50 for rat serum BuChE to IC50 for 5% rat cortex homogenate AChE.
Test [1] has as its target Acetylcholinesterase (Electrophorus electricus, UniProt O42275). In words: Inhibition of electric eel AChE using acetylthiocholine chloride as substrate after 15 mins by Ellman's method.
Another test addresses Cholinesterase (Equus caballus, UniProt P81908). In words: Inhibition of equine serum BuChE using butyrylthiocholine chloride as substrate after 15 mins by Ellman's method. Summed up:
(§1)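 Ellman assay. Equine serum or rat serum BuChE pre-incubated with test compound at various concentrations (DMSO <1%) in 0.1 M phosphate buffer pH 8.0 for 15 min at 37°C. DTNB (0.2%) added, absorbance read at 412 nm. Inhibition % = (1−Ai/Ac)×100. IC50 is the mean of three independent experiments, each run in triplicate.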
(In general: DTNB colorimetry detects thiols as they appear.)

Test [2] addresses T1, Acetylcholinesterase (Rattus norvegicus, UniProt P37136).
T1 sequence (P37136 whole entry): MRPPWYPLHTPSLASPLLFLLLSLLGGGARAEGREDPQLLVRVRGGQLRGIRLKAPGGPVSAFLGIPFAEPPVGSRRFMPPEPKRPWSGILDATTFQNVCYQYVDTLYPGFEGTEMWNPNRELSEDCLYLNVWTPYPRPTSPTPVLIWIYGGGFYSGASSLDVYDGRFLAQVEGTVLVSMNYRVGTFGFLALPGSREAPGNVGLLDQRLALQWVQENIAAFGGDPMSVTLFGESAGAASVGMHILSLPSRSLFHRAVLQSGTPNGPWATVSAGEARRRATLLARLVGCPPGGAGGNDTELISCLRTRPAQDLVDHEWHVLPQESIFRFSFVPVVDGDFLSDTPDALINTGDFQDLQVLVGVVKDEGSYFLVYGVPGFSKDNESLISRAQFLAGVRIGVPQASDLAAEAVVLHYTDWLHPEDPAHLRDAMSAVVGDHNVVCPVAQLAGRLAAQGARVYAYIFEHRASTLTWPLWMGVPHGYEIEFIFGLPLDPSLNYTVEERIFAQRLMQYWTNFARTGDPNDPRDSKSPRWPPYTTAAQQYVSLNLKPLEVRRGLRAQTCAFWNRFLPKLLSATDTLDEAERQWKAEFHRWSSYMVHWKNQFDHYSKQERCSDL

Test [3] can be described thus: Inhibition of rat serum BuChE using butyrylthiocholine chloride as substrate after 15 mins by Ellman's method. Summed up:
as §1

A short description of test [4]: Selectivity index, ratio of IC50 for equine serum BuChE to IC50 for electric eel AChE.
The target of test [5] is T2, Amine oxidase [flavin-containing] A (Homo sapiens, UniProt P21397).
T2 sequence (P21397 whole entry): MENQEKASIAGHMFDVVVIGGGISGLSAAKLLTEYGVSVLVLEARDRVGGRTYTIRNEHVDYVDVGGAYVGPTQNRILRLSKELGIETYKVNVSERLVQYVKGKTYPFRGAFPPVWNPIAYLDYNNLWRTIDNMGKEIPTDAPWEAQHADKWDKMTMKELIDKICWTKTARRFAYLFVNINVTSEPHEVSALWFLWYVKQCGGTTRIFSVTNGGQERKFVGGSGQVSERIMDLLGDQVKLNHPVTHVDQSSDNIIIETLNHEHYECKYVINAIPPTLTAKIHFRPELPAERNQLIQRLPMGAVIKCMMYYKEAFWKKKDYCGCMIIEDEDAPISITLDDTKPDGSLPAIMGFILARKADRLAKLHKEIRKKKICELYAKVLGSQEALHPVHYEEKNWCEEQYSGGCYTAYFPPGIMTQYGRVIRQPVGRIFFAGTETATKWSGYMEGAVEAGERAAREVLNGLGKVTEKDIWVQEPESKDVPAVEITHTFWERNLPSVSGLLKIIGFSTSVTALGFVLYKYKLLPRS
In words: Inhibition of recombinant human MAO-A expressed in baculovirus infected BTI insect cells using kynuramine as substrate after 30 mins by fluorescence assay.

The target of test [6] is T3, Amine oxidase [flavin-containing] B (Homo sapiens, UniProt P27338).
T3 sequence (P27338 whole entry): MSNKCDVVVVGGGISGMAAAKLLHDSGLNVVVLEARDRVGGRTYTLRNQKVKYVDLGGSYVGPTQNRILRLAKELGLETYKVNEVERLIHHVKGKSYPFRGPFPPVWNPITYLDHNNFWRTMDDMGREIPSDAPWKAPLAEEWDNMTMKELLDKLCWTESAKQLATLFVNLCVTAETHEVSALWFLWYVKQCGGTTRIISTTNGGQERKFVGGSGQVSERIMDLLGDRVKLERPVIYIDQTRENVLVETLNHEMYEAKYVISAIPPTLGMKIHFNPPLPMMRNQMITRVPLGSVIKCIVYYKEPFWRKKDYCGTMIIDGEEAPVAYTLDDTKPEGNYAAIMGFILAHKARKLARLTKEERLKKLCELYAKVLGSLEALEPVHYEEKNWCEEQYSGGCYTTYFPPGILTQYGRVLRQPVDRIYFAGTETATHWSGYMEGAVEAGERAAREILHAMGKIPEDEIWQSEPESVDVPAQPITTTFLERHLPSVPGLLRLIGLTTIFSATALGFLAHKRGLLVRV
In words: biochemical. It is filed as cell-based.

For the next test, the species on record is Homo sapiens. As to the kind of experiment: Selectivity index, ratio of IC50 for recombinant human MAO-B to IC50 for recombinant human MAO-A.

Chain of Cholinesterase (P81908 whole entry): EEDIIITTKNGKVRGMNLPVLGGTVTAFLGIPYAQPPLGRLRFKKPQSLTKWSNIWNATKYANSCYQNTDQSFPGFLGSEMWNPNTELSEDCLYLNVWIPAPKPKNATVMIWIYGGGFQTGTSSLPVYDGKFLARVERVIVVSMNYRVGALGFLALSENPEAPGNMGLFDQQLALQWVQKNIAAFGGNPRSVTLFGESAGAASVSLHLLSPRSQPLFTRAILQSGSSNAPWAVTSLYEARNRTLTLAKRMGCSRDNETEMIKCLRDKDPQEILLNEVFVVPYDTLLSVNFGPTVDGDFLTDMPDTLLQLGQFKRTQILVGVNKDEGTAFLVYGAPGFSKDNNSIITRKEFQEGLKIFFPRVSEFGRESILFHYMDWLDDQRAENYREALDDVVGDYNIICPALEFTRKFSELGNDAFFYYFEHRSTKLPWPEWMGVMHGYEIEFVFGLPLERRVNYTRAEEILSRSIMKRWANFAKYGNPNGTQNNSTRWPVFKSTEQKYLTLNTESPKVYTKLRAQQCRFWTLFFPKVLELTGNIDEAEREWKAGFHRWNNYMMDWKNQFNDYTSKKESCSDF
Chain of Acetylcholinesterase (Electrophorus electricus, UniProt O42275) (O42275 whole entry): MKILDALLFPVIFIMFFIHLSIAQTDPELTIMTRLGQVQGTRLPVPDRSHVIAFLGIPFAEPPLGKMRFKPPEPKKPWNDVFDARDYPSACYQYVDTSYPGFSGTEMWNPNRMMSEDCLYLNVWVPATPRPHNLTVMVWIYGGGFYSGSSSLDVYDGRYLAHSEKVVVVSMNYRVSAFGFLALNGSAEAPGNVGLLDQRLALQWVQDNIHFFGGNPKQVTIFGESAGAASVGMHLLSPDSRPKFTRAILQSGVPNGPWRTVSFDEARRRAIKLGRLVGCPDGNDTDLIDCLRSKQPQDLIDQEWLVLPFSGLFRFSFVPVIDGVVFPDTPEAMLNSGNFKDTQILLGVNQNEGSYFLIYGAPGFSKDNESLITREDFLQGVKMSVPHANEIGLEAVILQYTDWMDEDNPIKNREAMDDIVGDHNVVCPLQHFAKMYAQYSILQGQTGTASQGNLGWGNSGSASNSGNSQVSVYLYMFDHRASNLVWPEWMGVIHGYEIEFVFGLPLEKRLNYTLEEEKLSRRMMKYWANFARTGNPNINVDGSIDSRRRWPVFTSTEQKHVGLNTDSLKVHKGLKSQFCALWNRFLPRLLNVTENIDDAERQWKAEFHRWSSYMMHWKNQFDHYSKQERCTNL

In the case of `O=C1CCc2ccc(OCCCCCCN3CCN(c4ccccn4)CC3)cc2N1`, the Ratio IC50 in the test filed under Rattus norvegicus came out at 1.4; in test [4], 0.2; in the test filed under Homo sapiens it was 2. Besides, the IC50 against Acetylcholinesterase [1] was 19.1 µM; against Cholinesterase, 4.1 µM; against Acetylcholinesterase [2], 34.1 µM; in test [3], 48.2 µM; in [5], 5.6 µM; in test [6] it was 11.3 µM.

With `C#CCN(CCCCCCOc1ccc2c(c1)NC(=O)CC2)Cc1ccccc1`, the Ratio IC50 was 1.9 in the test filed under Rattus norvegicus, 0.2 in test [4] and 3.8 in the test listed under Homo sapiens. In addition, the IC50 at Acetylcholinesterase [1] stood at 13.7 µM; on Cholinesterase it was 2.4 µM; against Acetylcholinesterase [2], 13 µM; in test [3] it was 24.5 µM; in test [5] it was 1 µM; in test [6], 3.8 µM.

Turning to `O=C1CCc2ccc(OCCCN3CCc4ccccc4C3)cc2N1`, the Ratio IC50 in the test filed under Rattus norvegicus was found to be 0.8; in [4], 0.4; in the test filed under Homo sapiens it was 2.2. Further, the IC50 against Acetylcholinesterase [1] was 13.3 µM; against Cholinesterase, 5.5 µM; against Acetylcholinesterase [2], 15.5 µM; in test [3], 12.6 µM; in test [5], 8.6 µM; in [6], 18.8 µM.

With `CC(C)N1CCN(CCCCCCOc2ccc3c(c2)NC(=O)CC3)CC1`, the Ratio IC50 stood at 0.7 in the test filed under Rattus norvegicus, 2.7 in test [4] and 3.7 in the test listed under Homo sapiens. In addition, the IC50 on Acetylcholinesterase [1] amounted to 0.76 µM; on Cholinesterase it was 2 µM; against Acetylcholinesterase [2], 2.43 µM; in test [3] it was 1.8 µM; in test [5], 6.8 µM; in test [6] it was 24.9 µM.

For the molecule `O=C1CCc2ccc(OCCCCCCN3CCN(Cc4ccccc4)CC3)cc2N1`, the Ratio IC50 was 1.3 in the test filed under Rattus norvegicus, 0.5 in test [4] and 0.7 in the test listed under Homo sapiens. Moreover, the IC50 against Acetylcholinesterase [1] is 12.9 µM; against Cholinesterase it was 6.6 µM; at Acetylcholinesterase [2], 17.9 µM; in test [3] it was 24 µM; in test [5] it was 5.7 µM; in [6], 4.3 µM.

As for `O=C1CCc2ccc(OCCCCCCN3CCCC3)cc2N1`, the Ratio IC50 came out at 2.5 in the test filed under Rattus norvegicus, 0.33 in test [4] and 2.8 in the test filed under Homo sapiens. The IC50 against Acetylcholinesterase [1] turned out to be 2.6 µM; on Cholinesterase it was 0.87 µM; against Acetylcholinesterase [2], 3.4 µM; in test [3], 8.5 µM; in test [5], 1.3 µM; in test [6], 3.5 µM.

Take `CC(C)N1CCN(CCCOc2ccc3c(c2)NC(=O)CC3)CC1`: the Ratio IC50 in the test listed under Rattus norvegicus was 0.7; in [4], 3.3; in the test filed under Homo sapiens, 2.8. Also, the IC50 on Acetylcholinesterase [1] is 6.2 µM; at Cholinesterase, 20 µM; on Acetylcholinesterase [2], 14 µM; in [3] it was 10.2 µM; in [5] it was 9.4 µM; in test [6] it was 26.1 µM.

In the case of `C#CCN(CCCOc1ccc2c(c1)NC(=O)CC2)Cc1ccccc1`, the results for the Ratio IC50 (in the test listed under Rattus norvegicus; in test [4]; in the test filed under Homo sapiens) were 1.2, 1.3 and 0.8, respectively. The IC50 against Acetylcholinesterase [1] stood at 23.5 µM; at Cholinesterase, 29.5 µM; against Acetylcholinesterase [2] it was 26 µM; in [3], 30.3 µM; in [5] it was 9 µM; in [6], 7.3 µM.

As for `O=C1CCc2ccc(OCCCCN3CCN(c4ccccn4)CC3)cc2N1`, the values for the Ratio IC50 (in the test filed under Rattus norvegicus; in test [4]; in the test filed under Homo sapiens) were 1.9, 0.6 and 1.5, respectively. The IC50 was found to be 13.8 µM at Acetylcholinesterase [1]; 8.4 µM against Cholinesterase; 21 µM at Acetylcholinesterase [2]; 40 µM in test [3]; 6.9 µM in test [5]; 10.1 µM in test [6].

With `O=C1CCc2ccc(OCCCCCN3CCN(Cc4ccccc4)CC3)cc2N1`, the results for the Ratio IC50 (in the test listed under Rattus norvegicus; in test [4]; in the test listed under Homo sapiens) were 1.9, 1.3 and 2.7, respectively. For the same molecule, the IC50 against Acetylcholinesterase [1] was 10 µM; on Cholinesterase, 12.7 µM; against Acetylcholinesterase [2], 15.7 µM; in [3], 29.6 µM; in test [5], 2.4 µM; in test [6] it was 6.5 µM.

On to `O=C1CCc2ccc(OCCCN3CCC(N4CCCC4)CC3)cc2N1`, for which the Ratio IC50 in the test listed under Rattus norvegicus amounted to 1.3; in test [4] it was 6.9; in the test listed under Homo sapiens, 2. For the same molecule, the IC50 against Acetylcholinesterase [1] came out at 5.8 µM; on Cholinesterase it was 39.6 µM; against Acetylcholinesterase [2] it was 16 µM; in test [3], 21.5 µM; in test [5] it was 9.6 µM; in [6], 19.2 µM.

On to `O=C1CCc2ccc(OCCCCCCN3CCCCC3)cc2N1`, for which the values for the Ratio IC50 (in the test listed under Rattus norvegicus; in [4]; in the test filed under Homo sapiens) were 4.5, 0.8 and 3.4, respectively. Besides, the IC50 against Acetylcholinesterase [1] was 17.8 µM; at Cholinesterase, 14.1 µM; against Acetylcholinesterase [2] it was 6 µM; in test [3], 27.2 µM; in [5], 9.4 µM; in test [6], 31.7 µM.

Turning to `C#CCN(CCCCOc1ccc2c(c1)NC(=O)CC2)Cc1ccccc1`, the Ratio IC50 in the test listed under Rattus norvegicus turned out to be 1.4; in test [4], 0.9; in the test filed under Homo sapiens, 1. The IC50 on Acetylcholinesterase [1] came out at 21.4 µM; against Cholinesterase, 19.1 µM; at Acetylcholinesterase [2], 23.3 µM; in test [3], 32.1 µM; in test [5], 9.3 µM; in test [6], 9.1 µM.

For `COc1cc2c(cc1OC)C(=O)C(CC1CCN(Cc3ccccc3)CC1)C2` (stereo not given) [DONEPEZIL], the IC50 in test [3] amounted to 4.42 µM.

As to `O=C1CCc2ccc(OCCCCN3CCCCC3)cc2N1`, the values for the Ratio IC50 (in the test filed under Rattus norvegicus; in test [4]; in the test listed under Homo sapiens) were 2, 1.3 and 0.7, respectively. In addition, the half-inhibitory concentration (IC50) was found to be 11.8 µM against Acetylcholinesterase [1]; 15.7 µM on Cholinesterase; 11.6 µM against Acetylcholinesterase [2]; 22.8 µM in [3]; 9.5 µM in [5]; 6.4 µM in test [6].

Turning to `O=C1CCc2ccc(OCCCCCCN3CCC(N4CCCC4)CC3)cc2N1`, the Ratio IC50 in the test listed under Rattus norvegicus came out at 1.6; in [4], 6.2; in the test listed under Homo sapiens, 3. Besides, the IC50 against Acetylcholinesterase [1] was determined as 5.3 µM; at Cholinesterase it was 32.7 µM; on Acetylcholinesterase [2], 12.3 µM; in test [3], 20.2 µM; in test [5] it was 6.2 µM; in [6], 18.3 µM.

`CCN(CC)CCCCOc1ccc2c(c1)NC(=O)CC2`: the Ratio IC50 in the test listed under Rattus norvegicus was determined as 0.7; in test [4] it was 1.5; in the test listed under Homo sapiens, 0.5. In addition, the IC50 against Acetylcholinesterase [1] was 5.1 µM; against Cholinesterase it was 7.7 µM; against Acetylcholinesterase [2] it was 14.5 µM; in [3] it was 9.5 µM; in test [5] it was 7.7 µM; in test [6], 4 µM.

For orientation: IC50 means the point on the concentration scale where inhibition reaches its midpoint.
